This is an account of results in ChEMBL document CHEMBL1944509, “Methyl-monofluorination of ibuprofen selectively increases its inhibitory activity toward cyclooxygenase-1 leading to enhanced analgesic activity and reduced gastric damage in vivo” (Bioorg Med Chem Lett, 2011).

A short description of data set [1]: Plasma concentration in ICR mouse at 10 mg/kg, po after 2 hrs by HPLC/MS/MS analysis. The data set is classed as ADME, organism-based. Also on record: dose 10 mg/kg, route oral.
In data set [2] the test system is Mus musculus. The experiment in a line: Analgesic activity in Swiss albino mouse assessed as inhibition of acetic acid-induced writhing at 33.6 mg/kg, ig administered 1 hr before acetic acid challenge measured 10 mins post acetic acid challenge. The data set is classed as functional. Conditions: po, route intragastric. The essentials: (§1)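 Male Swiss albino mice (22–24 g), three groups, n = 8; drug suspended in 0.5% CMC given i.g. (0.3 ml/10 g) 1 h before i.p.-unspecified injection of 1% (v/v) acetic acid at 0.1 ml/10 g. Writhes counted for 10 min starting 10 min after acetic acid; activity as percent decrease in writhing versus vehicle control; mean ± SEM, ANOVA then t-test.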
Background: Writhing tests count abdominal constrictions after an irritant is injected.

Data set [3] can be described thus: Apparent volume of distribution in ICR mouse at 5 mg/kg, iv. The data set is classed as ADME, organism-based. Also on record: dose 5 mg/kg, route intravenous. Conditions: in vivo, read-out: Vz.
For data set [4], the system named is Mus musculus. The experiment in a line: Ratio of drug level in brain to plasma in ICR mouse at 10 mg/kg, po.
The target in data set [5] is T1, Prostaglandin G/H synthase 1 (Ovis aries, UniProt P05979).
T1 sequence (P05979 whole entry): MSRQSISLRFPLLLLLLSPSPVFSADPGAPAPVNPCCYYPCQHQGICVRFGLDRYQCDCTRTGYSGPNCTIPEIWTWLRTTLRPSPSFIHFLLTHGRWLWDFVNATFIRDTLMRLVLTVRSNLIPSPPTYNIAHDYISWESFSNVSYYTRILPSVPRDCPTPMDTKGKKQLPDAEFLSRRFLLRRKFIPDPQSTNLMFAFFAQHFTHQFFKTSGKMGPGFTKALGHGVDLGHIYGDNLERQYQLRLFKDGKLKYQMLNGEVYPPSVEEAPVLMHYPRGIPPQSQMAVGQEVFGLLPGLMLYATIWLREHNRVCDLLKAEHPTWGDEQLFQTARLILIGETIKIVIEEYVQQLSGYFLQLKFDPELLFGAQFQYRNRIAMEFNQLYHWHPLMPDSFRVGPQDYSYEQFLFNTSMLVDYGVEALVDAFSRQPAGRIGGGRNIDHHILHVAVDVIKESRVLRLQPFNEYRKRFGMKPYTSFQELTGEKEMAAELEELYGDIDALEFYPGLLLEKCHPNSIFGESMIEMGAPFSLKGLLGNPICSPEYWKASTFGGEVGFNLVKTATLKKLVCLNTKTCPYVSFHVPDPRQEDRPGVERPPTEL
The experiment in a line: Inhibition of ovine COX1 by EIA.

Data set [6] deals with Nucleic Acid. The experiment in a line: Ratio of drug level in brain to plasma in ICR mouse at 10 mg/kg, po after 2 hrs by HPLC/MS/MS analysis. Also on record: dose 10 mg/kg, route oral. In kind it is ADME, organism-based.
The nature of data set [7]: Apparent half life in ICR mouse at 5 mg/kg, iv. The data set is classed as ADME, organism-based. Also noted: dose 5 mg/kg, route intravenous. Conditions: in vivo, read-out: t1/2(app) (converted).
The subject of data set [8] is Rattus norvegicus. The experiment in a line: Gastrointestinal toxicity in Wistar rat assessed as ulcerogenic effect at 108.8 mg/kg, po measured after 17 hrs post treatment (Rvb =0.50 +/- 0.41). The data set is classed as organism-based. Also on record: dose 108.8 mg/kg, route oral. Particulars: in vivo. The gist of the method: (§2)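 Wistar rats, 150–200 g, eight per group, fasted at least 8 h with water ad libitum. Drug is given orally as a 0.5% CMC suspension at 10 ml/kg; controls get 0.5% CMC. Food is returned after 30 min. At 17 h rats are killed with CO₂ and stomachs removed. Damage score is the summed lesion lengths in mm per rat; mean ± SEM.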

The target in data set [9] is T2, Prostaglandin G/H synthase 1 (Homo sapiens, UniProt P23219). The experiment in a line: Ratio of ibuprofen IC50 to compound IC50 for human COX1 in HEL 92.1.7 cells.
Data set [10] has as its system Rattus norvegicus. The experiment in a line: Antiinflammatory activity in Wistar albino rat assessed as inhibition of carrageenan-induced paw edema at 33.6 mg/kg, ig administered 1 hr before carrageenan challenge measured after 4 hrs post carrageenan challenge by plethysmometer. The data set is classed as functional. Particulars: po, route intragastric. The gist of the method: (§3)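 Male Wistar rats (140–160 g), three groups of eight; drug as 0.5% CMC suspension i.g., controls given CMC only. 1 h later, 0.1 ml of 0.1% carrageenan in 0.9% NaCl injected sub-plantar into right hind paw. Paw volume read by plethysmometer hourly to 6 h and at 24 h; inhibition % = (Vc − Vt)/Vc × 100 from mean volume increases; mean ± SEM.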
In general terms: In the carrageenan paw model, swelling and tenderness develop within hours.

In data set [11] the target is T2, Prostaglandin G/H synthase 1. The experiment in a line: Inhibition of COX1 in human HEL 92.1.7 cells assessed as thromboxane B2 production incubated for 30 mins before arachidonic acid addition measured after 15 mins by ELISA. The data set is classed as cell-based. The gist of the method: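 HEL92.1.7 cells at 10⁸/ml in fresh medium, incubated with drug (10⁻⁶–10 μM range) for 30 min at 37 °C. TXB₂ is measured in cell-free supernatant by ELISA and expressed as a ratio to vehicle-only cultures; mean ± SD; IC50 from the concentration–response curve.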
(ELISA stands for enzyme-linked immunosorbent assay.)

A short description of data set [12]: Drug level in ICR mouse brain at 10 mg/kg, po after 1 hr by HPLC/MS/MS analysis. Conditions: read-out: Drug uptake. In kind it is ADME, organism-based. Also on record: dose 10 mg/kg, route oral.
A short description of data set [13]: Clearance in ICR mouse at 5 mg/kg, iv. In kind it is ADME, organism-based. Also noted: dose 5 mg/kg, route intravenous. Conditions: in vivo.
Data set [14] has as its system Nucleic Acid. The experiment in a line: Ratio of drug level in brain to plasma in ICR mouse at 10 mg/kg, po after 4 hrs by HPLC/MS/MS analysis. In kind it is ADME, organism-based. Also on record: dose 10 mg/kg, route oral.
In data set [15] the test system is Mus musculus. The experiment in a line: Ratio of drug level in brain to plasma in ICR mouse at 5 mg/kg, iv.
For data set [16], the system named is Nucleic Acid. The experiment in a line: Ratio of drug level in brain to plasma in ICR mouse at 10 mg/kg, po after 0.083 hrs by HPLC/MS/MS analysis. The data set is classed as ADME, organism-based. Also noted: dose 10 mg/kg, route oral.
In data set [17] the test system is Nucleic Acid. The experiment in a line: Ratio of drug level in brain to plasma in ICR mouse at 5 mg/kg, iv after 1 hr by HPLC/MS/MS analysis. In kind it is ADME, organism-based. Also on record: dose 5 mg/kg, route intravenous.
The subject of data set [18] is Mus musculus. The experiment in a line: Analgesic activity in Swiss albino mouse assessed as inhibition of acetic acid-induced writhing at 30 mg/kg, ig administered 1 hr before acetic acid challenge measured 10 mins post acetic acid challenge. The data set is classed as functional. Conditions: po, route intragastric. The essentials:
as §1

Data set [19] has as its system Rattus norvegicus. The experiment in a line: Gastrointestinal toxicity in Wistar rat assessed as ulcerogenic effect at 100 mg/kg, po measured after 17 hrs post treatment (Rvb =0.50 +/- 0.41). In kind it is organism-based. Also noted: dose 100 mg/kg, route oral. Conditions: in vivo. The gist of the method:
as §2

Data set [20] deals with Nucleic Acid. The experiment in a line: Ratio of drug level in brain to plasma in ICR mouse at 5 mg/kg, iv after 4 hrs by HPLC/MS/MS analysis. In kind it is ADME, organism-based. Also noted: dose 5 mg/kg, route intravenous.
The subject of data set [21] is Rattus norvegicus. The experiment in a line: Antiinflammatory activity in Wistar albino rat assessed as inhibition of carrageenan-induced paw edema at 30 mg/kg, ig administered 1 hr before carrageenan challenge measured after 4 hrs post carrageenan challenge by plethysmometer. The data set is classed as functional. Conditions: po, route intragastric. The essentials:
as §3

In data set [22] the test system is Nucleic Acid. The experiment in a line: Ratio of drug level in brain to plasma in ICR mouse at 5 mg/kg, iv after 6 hrs by HPLC/MS/MS analysis. In kind it is ADME, organism-based. Also noted: dose 5 mg/kg, route intravenous.
Data set [23] in a line: Drug level in ICR mouse brain at 10 mg/kg, po after 6 hrs by HPLC/MS/MS analysis. The data set is classed as ADME, organism-based. Also noted: dose 10 mg/kg, route oral. Particulars: read-out: Drug uptake.
Data set [24] in a line: Drug level in ICR mouse brain at 5 mg/kg, iv after 4 hrs by HPLC/MS/MS analysis. In kind it is ADME, organism-based. Also on record: dose 5 mg/kg, route intravenous. Conditions: read-out: Drug uptake.
The test system of data set [25] is Nucleic Acid. The experiment in a line: Ratio of drug level in brain to plasma in ICR mouse at 10 mg/kg, po after 6 hrs by HPLC/MS/MS analysis. The data set is classed as ADME, organism-based. Also on record: dose 10 mg/kg, route oral.

T2 sequence (P23219 whole entry): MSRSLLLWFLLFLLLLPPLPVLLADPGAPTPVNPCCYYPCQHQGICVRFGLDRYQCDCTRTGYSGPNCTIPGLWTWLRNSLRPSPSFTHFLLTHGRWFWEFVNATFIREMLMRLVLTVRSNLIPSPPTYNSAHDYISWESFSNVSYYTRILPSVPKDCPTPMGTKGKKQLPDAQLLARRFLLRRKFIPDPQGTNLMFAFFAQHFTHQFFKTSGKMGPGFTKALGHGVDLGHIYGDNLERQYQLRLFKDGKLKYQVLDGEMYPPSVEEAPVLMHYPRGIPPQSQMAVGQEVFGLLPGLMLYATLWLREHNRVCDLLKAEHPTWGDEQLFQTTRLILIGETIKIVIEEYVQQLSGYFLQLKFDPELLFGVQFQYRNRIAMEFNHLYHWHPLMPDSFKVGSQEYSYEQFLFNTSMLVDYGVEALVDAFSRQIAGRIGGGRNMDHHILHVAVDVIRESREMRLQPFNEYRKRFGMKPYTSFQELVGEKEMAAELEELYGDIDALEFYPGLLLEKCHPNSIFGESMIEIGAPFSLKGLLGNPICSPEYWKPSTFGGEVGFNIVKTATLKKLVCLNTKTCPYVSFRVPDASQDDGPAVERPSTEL

As usually defined, the inhibition in vivo is the drop in the measured response relative to a control, in per cent. A word on the IC50: it is the point on the concentration scale where inhibition reaches its midpoint. What is called clearance is the rate of elimination divided by the concentration. Consider `CC(C)Cc1ccc([C@H](CF)C(=O)O)cc1`, for which the concentration at 2 h in data set [1] was found to be 5310 ng/mL. Also, the inhibition in vivo at 33.6 mg/kg in data set [2] was determined as 50%; in data set [10], 41.3%. Moreover, the Vd in data set [3] amounted to 0.27 L/kg. In addition, the BPR in [4] was 0.025 mL/g; in [6] it was 0.03 mL/g; in [14], 0.032 mL/g; in data set [15], 0.031 mL/g; in data set [16] it was 0.027 mL/g; in data set [17] it was 0.041 mL/g. The concentration for half-maximal inhibition (IC50) amounted to 500 nM in [5] and 1.23 nM in data set [11]. The half-life in data set [7] is 52.8 min. The Activity entry in data set [8] is “Toxic”. For the same compound, the Ratio IC50 in data set [9] came to 80. Moreover, the inhibition result in [11] is “Dose-dependent effect”. Besides, the concentration at 1 h in data set [12] was found to be 516 ng/g. The compound also had a clearance in data set [13] of 3.5 mL/min/kg.

For the compound `CC(C)Cc1ccc([C@H](C)C(=O)O)cc1` [DEXIBUPROFEN], the inhibition in vivo at 30 mg/kg in [18] came out at 68.7%; in data set [21] it was 29.5%. The same compound returned a concentration at 2 h in [1] of 15800 ng/mL. Further, the Activity result in [19] is on record as “Toxic”. For the same compound, the results for the BPR in data set [20], in data set [22] and in data set [25] were 0.044 mL/g, 0.059 mL/g and 0.036 mL/g, respectively. The concentration at 6 h in data set [23] was determined as 43.1 ng/g. Further, the concentration at 4 h in data set [24] was determined as 41.5 ng/g. In addition, the concentration at 1 h in data set [12] is 721 ng/g.
